Assay results published in PMC3064798 (Nucleic Acids Research, 2011).
“And” between values parts separate entries of the source, which are not always exact repeats. Equal entries are not always repeated.

Legend:
Vent(exo^−) polymerase [1] = molecular target: T1, Vent(exo^−) polymerase (Thermococcus litoralis, UniProt P30317, D141A/DEL1082-1471/DEL495-1032/E143A); conditions: cited from earlier work
T1 sequence (P30317 with tags, fused parts or gaps D141A/E143A/DEL495-1032/DEL1082-1471): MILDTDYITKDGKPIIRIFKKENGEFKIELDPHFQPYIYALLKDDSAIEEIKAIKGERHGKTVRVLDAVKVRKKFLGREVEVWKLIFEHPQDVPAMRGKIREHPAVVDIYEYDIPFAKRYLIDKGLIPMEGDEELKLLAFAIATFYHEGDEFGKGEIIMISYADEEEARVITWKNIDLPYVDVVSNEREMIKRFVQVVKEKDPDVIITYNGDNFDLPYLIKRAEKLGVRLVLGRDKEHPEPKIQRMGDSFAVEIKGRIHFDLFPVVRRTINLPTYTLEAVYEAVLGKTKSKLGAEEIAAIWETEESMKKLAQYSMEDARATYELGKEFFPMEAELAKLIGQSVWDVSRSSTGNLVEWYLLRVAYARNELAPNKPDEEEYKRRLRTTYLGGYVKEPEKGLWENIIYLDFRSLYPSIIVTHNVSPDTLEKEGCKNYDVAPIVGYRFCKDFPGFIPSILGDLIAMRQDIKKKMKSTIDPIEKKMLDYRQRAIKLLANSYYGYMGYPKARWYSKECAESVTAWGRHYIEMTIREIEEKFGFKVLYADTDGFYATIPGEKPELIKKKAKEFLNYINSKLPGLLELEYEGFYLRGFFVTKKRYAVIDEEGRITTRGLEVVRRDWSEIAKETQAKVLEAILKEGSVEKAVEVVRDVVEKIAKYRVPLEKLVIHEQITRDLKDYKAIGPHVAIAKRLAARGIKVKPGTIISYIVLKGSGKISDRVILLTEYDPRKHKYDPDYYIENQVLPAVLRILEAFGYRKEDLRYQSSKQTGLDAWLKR

Vent(exo^−) polymerase [2] = molecular target: T1, Vent(exo^−) polymerase; test: Nucleotide selectivity; format: biochemical; conditions: each mismatch combination
Summary of the method: (§1)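 Base discrimination was measured by PEP assay. OligoTemplate-4 was replaced with 40 nM oligoTemplate-2 or oligoTemplate-5 to give mismatched template bases. For the T—G mismatch, 5 nM BODIPY-FL primer-3 was hybridised to 40 nM oligoTemplate-8. The selectivity ratio is the mismatched IC50 divided by the matched IC50.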

Vent(exo^−) polymerase [3] = molecular target: T1, Vent(exo^−) polymerase; test: PCR of TCF1 exons 2 and 10 with TTP or HOMedUTP; format: biochemical; conditions: 200 μM each dNTP
Summary of the method: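 Human genomic DNA (~50 ng) was amplified with 0.4 µM primer pairs and one unit of Vent(exo−). Buffer was 1× ThermoPol (20 mM Tris–HCl pH 8.8, 2 mM MgSO4, etc.) with 1 M betaine. dATP, dCTP and dGTP were at 200 μM each, with TTP or HOMedUTP. Cycling: 95°C 4 min; 35× (95°C 30 s, 59°C 30 s, 72°C 90 s); 72°C 7 min. Expected products: 602 bp (exon 2) and 670 bp (exon 10).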

Therminator polymerase [4] = molecular target: T2, Therminator polymerase (Thermococcus sp., UniProt Q56366, A485L/D141A/E143A); test: Nucleotide selectivity; format: biochemical
T2 sequence (Q56366 1-775 D141A/E143A/A485L): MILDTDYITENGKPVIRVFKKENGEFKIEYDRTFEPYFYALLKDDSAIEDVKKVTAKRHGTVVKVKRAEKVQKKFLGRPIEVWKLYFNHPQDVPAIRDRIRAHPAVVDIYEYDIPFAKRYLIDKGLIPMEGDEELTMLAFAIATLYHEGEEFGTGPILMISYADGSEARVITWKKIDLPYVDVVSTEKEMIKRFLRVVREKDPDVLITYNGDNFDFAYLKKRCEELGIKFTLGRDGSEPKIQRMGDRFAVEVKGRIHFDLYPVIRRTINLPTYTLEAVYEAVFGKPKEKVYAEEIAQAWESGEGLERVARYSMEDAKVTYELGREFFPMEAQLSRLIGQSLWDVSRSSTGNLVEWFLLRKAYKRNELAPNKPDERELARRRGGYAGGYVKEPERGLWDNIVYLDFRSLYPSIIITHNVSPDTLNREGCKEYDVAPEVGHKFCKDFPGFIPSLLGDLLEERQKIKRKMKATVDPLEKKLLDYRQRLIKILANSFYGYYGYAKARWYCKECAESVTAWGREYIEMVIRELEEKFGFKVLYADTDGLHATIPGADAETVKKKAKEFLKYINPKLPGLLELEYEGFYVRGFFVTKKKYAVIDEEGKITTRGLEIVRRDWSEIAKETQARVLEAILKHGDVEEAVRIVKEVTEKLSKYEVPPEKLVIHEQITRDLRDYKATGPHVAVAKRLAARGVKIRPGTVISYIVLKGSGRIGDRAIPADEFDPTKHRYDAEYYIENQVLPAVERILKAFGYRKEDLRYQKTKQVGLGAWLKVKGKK
Summary of the method: as §1

[5] = Photochemical cleavage studies; format: physicochemical; conditions: 50 mM NaN3; 365 nm UV; incorporated in primer-1/oligoTemplate-4
Summary of the method: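 Analogs (100 nM final) were incorporated as in PEP on BODIPY-FL primer-1/oligoTemplate-4 (10 nM/80 nM). Reactions were quenched in FBD solution (20% formamide, 10 mM Na2EDTA pH 8.0, Blue Dextran) or 50 mM sodium azide. Samples were irradiated at 365 nm for various times, then iced, mixed with formamide stop solution and run on an AB 377 sequencer. DT50 is the time for 50% cleavage, from triplicates ± 1 SD.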

Vent(exo^−) polymerase [6] = molecular target: T1, Vent(exo^−) polymerase; test: Weighted-sum assay for termination; format: biochemical; conditions: nucleotide at 3 μM (∼1000× IC50), oligoTemplate-7
Therminator polymerase [7] = molecular target: T2, Therminator polymerase; test: Weighted-sum assay for termination; format: biochemical; conditions: nucleotide at 3 μM (∼1000× IC50), oligoTemplate-7
TaqFS polymerase = TaqFS polymerase (Thermus aquaticus, UniProt P19821, F667Y/G46D); test: PEP; format: biochemical; conditions: TaqFS; Not Active = no visible +1 band in 377 gel image at 100 μM
Summary of the method: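 Polymerase end-point assay for single-base incorporation. 5 nM BODIPY-FL-labelled primer-1 was hybridised to 40 nM oligoTemplate-4, with the interrogation base complementary to dU. Absence of a +1 band on the 377 gel image at 100 μM counts as not active. IC50 was averaged from triplicates ± 1 SD. Incorporation bias is the analog IC50 divided by the natural-nucleotide (HOMedUTP) IC50.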

Therminator polymerase [8] = molecular target: T2, Therminator polymerase; test: Ten cycle CRT sequencing; format: biochemical; conditions: 3 μM; UV cleavage in 50 mM sodium azide
Summary of the method: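 Biotinylated oligoTemplate-7 was bound to streptavidin M-270 beads with BODIPY-FL primer-2S, then preloaded with 0.5 U Therminator in 1× ThermoPol on ice for 5 min. Each cycle: incorporation at 65°C for 5 min, W10 washes, then 365 nm UV (~0.7 W/cm2, 4× 1 min) in 50 mM azide and ThermoPol washes. After ten cycles, products were run on a 10% polyacrylamide gel (377). Band quantification gave cycle efficiency (incorporation × cleavage) and dephasing (%n–2, %n–1, %n+1).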

Sequence of TaqFS polymerase (P19821 whole entry G46D/F667Y): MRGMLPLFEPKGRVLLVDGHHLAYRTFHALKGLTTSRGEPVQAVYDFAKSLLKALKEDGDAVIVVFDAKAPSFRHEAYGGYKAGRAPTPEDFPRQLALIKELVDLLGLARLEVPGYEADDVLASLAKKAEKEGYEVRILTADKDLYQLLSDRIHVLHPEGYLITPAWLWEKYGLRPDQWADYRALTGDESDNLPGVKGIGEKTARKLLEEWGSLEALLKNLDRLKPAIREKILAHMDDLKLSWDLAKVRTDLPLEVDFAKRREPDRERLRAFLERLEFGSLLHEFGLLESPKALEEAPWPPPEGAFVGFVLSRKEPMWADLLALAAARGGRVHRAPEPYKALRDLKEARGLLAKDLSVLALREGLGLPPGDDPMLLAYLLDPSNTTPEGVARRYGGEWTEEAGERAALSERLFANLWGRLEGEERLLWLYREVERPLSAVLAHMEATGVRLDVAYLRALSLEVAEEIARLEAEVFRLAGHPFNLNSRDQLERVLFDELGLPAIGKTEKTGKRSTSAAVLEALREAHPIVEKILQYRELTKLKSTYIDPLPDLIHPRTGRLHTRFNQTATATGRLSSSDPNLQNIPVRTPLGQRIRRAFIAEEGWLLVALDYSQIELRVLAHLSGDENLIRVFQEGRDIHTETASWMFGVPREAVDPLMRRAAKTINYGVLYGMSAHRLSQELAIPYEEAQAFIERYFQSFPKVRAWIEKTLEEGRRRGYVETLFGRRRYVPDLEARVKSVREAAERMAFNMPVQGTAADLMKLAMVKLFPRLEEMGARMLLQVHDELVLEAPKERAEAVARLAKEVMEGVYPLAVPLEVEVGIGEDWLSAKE

C=CCO[C@H]1C[C@H](n2cnc3c(N)ncnc32)O[C@@H]1COP(=O)(O)OP(=O)(O)OP(=O)(O)O [3′-O-allyl-dATP]
Incorporation by polymerase (in words) (Vent(exo^−) polymerase [1]): not efficiently incorporated

O=c1[nH]c(=O)n([C@H]2C[C@H](O)[C@@H](COP(=O)(O)OP(=O)(O)OP(=O)(O)O)O2)cc1CO [HOMedUTP, 5-hydroxymethyl-2′-deoxyuridine triphosphate]
Selectivity ratio (mismatched IC50/matched IC50) (Vent(exo^−) polymerase [2]): greater than three orders of magnitude | PCR product yield and size, HOMedUTP in place of TTP (Vent(exo^−) polymerase [3]): Comparable yields and product size

Cc1cn([C@H]2C[C@H](O)[C@@H](COP(=O)(O)OP(=O)(O)OP(=O)(O)O)O2)c(=O)n(Cc2ccccc2[N+](=O)[O-])c1=O [T.I, N^3-(2-Nitrobenzyl)-thymidine-5’-triphosphate]
Selectivity ratios / mismatch discrimination (in words) (Therminator polymerase [4]): indiscriminately against all mismatched template bases

CC(C)[C@H](OCc1cn([C@H]2C[C@H](O)[C@@H](COP(=O)(O)OP(=O)(O)OP(=O)(O)O)O2)c(=O)[nH]c1=O)c1ccccc1[N+](=O)[O-] [dU.IV, 5-[(S)-1-(2-Nitrophenyl)-2-methyl-propyloxy]methyl-2'-deoxyuridine-5’-triphosphate]
DT50 values (time at which 50% of 2-nitrobenzyl groups were photochemically cleaved) [5]: 1.8 s and 1.8 ± 0.1 s | Selectivity ratios / mismatch discrimination (in words) (Therminator polymerase [4]): almost three orders of magnitude | Weighted-sum value (Vent(exo^−) polymerase [6]): 1.7 and 1.7 ± 0.1 | Weighted-sum value (Therminator polymerase [7]): 1.9 and 1.9 ± 0.2

CC(C)(C)[C@H](OCc1cn([C@H]2C[C@H](O)[C@@H](COP(=O)(O)OP(=O)(O)OP(=O)(O)O)O2)c(=O)[nH]c1=O)c1ccccc1[N+](=O)[O-] [dU.V, 5-[(S)-1-(2-nitrophenyl)-2,2-dimethyl-propyloxy]methyl-2'-deoxyuridine-5’-triphosphate]
DT50 values (time at which 50% of 2-nitrobenzyl groups were photochemically cleaved) [5]: 1.3 s and 1.3 ± 0.1 s | Selectivity ratios / mismatch discrimination (in words) (Therminator polymerase [4]): almost three orders of magnitude | IC50 values (activity in words) (TaqFS polymerase): not incorporated | Weighted-sum value (Vent(exo^−) polymerase [6]): 1.0 and 1.0 ± 0.0 | Weighted-sum value (Therminator polymerase [7]): 1.0 and 1.0 ± 0.0 | Overall signal of reaction products over the 10 CRT cycles (Therminator polymerase [8]): remained relatively constant
